Data: ChEMBL document CHEMBL4325909, “Synthesis and evaluation of chalcone analogues containing a 4-oxoquinazolin-2-yl group as potential anti-tumor agents” (Eur J Med Chem, 2019)
Activity calls are given as the source filed them. The rule behind the calls is not given here.

How the values were obtained:
HCT-116 [1] = experiment: Cytotoxicity against human HCT116 cells assessed as reduction in cell viability after 72 hrs by MTS assay; type: functional, cell-based; details: HCT-116, 72 h
Summary of the method: (§1)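 Cells kept in DMEM with 10% FBS at 37 °C, 5% CO2. Proliferation read by MTS (CellTiter 96 AQueous One) 72 h after exposure across a concentration range. IC50 is the concentration giving 50% proliferation inhibition. Triplicate wells, three independent experiments, mean ± SD.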

MCF7 [2] = experiment: Cytotoxicity against human MCF7 cells assessed as reduction in cell viability after 72 hrs by MTS assay; type: functional, cell-based; details: MCF7, 72 h; summary of the method: as §1
HCT-116 [3] = experiment: Cytotoxicity against human HCT116 cells assessed as reduction in cell viability at 20 uM after 72 hrs by MTS assay relative to control; type: functional
Summary of the method: (§2)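 Cells grown in DMEM with 10% FBS at 37 °C, 5% CO2, exposed to 20 μM for 72 h. Proliferation read by MTS and inhibition expressed relative to vehicle. ≥50% inhibition counted as active. Triplicate wells, three independent experiments.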

MCF7 [4] = experiment: Cytotoxicity against human MCF7 cells assessed as reduction in cell viability at 20 uM after 72 hrs by MTS assay relative to control; type: functional; summary of the method: as §2
A549 = experiment: Cytotoxicity against human A549 cells assessed as reduction in cell viability after 72 hrs by MTS assay; type: functional, cell-based; details: A549, 72 h
Summary of the method: (§3)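 MTS (CellTiter 96 AQueous One) proliferation read after 72 h of exposure across a concentration range. IC50 is the concentration giving 50% proliferation inhibition. Triplicate determinations in three independent experiments, mean ± SD.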

HeLa = experiment: Cytotoxicity against human HeLa cells assessed as reduction in cell viability after 72 hrs by MTS assay; type: functional, cell-based; summary of the method: as §3
HT-29 = experiment: Cytotoxicity against human HT-29 cells assessed as reduction in cell viability after 72 hrs by MTS assay; type: functional, cell-based; details: HT-29, 72 h; summary of the method: as §3
MDA-MB-231 = experiment: Cytotoxicity against human MDA-MB-231 cells assessed as reduction in cell viability after 72 hrs by MTS assay; type: functional, cell-based; details: MDA-MB-231, 72 h; summary of the method: as §3
MCF-10A [5] = experiment: Cytotoxicity against human MCF10A cells assessed as reduction in cell viability after 72 hrs by MTS assay; type: cell-based; summary of the method: as §3
HCT-116 [6] = experiment: Cell cycle arrest in human HCT116 cells assessed as increase in accumulation of cells at sub-G1 phase after 24 hrs by propidium iodide staining-based flow cytometry method; type: functional
HCT-116 [7] = experiment: Induction of apoptosis in human HCT116 cells after 24 hrs by annexin V-FITC/propidium iodide staining-based flow cytometry method; type: functional, cell-based
MCF-10A [8] = experiment: Induction of apoptosis in human MCF10A cells after 24 hrs by annexin V-FITC/propidium iodide staining-based flow cytometry method; type: cell-based
HCT-116 [9] = experiment: Induction of apoptosis in human HCT116 cells assessed as early apoptotic cells at 1 times IC50 after 24 hrs by annexin V-FITC/propidium iodide staining-based flow cytometry method (reference value: 3.8%); type: functional
HCT-116 [10] = experiment: Induction of apoptosis in human HCT116 cells assessed as late apoptotic cells at 1 times IC50 after 24 hrs by annexin V-FITC/propidium iodide staining-based flow cytometry method (reference value: 5.4%); type: functional
HCT-116 [11] = experiment: Induction of apoptosis in human HCT116 cells assessed as necrotic cells at 1 times IC50 after 24 hrs by annexin V-FITC/propidium iodide staining-based flow cytometry method (reference value: 4.8%); type: functional
HCT-116 [12] = experiment: Induction of apoptosis in human HCT116 cells assessed as viable cells at 1 times IC50 after 24 hrs by annexin V-FITC/propidium iodide staining-based flow cytometry method (reference value: 86.0%); type: functional
HCT-116 [13] = experiment: Induction of apoptosis in human HCT116 cells assessed as early apoptotic cells at 2 times IC50 after 24 hrs by annexin V-FITC/propidium iodide staining-based flow cytometry method (reference value: 3.8%); type: functional
HCT-116 [14] = experiment: Induction of apoptosis in human HCT116 cells assessed as late apoptotic cells at 2 times IC50 after 24 hrs by annexin V-FITC/propidium iodide staining-based flow cytometry method (reference value: 5.4%); type: functional
HCT-116 [15] = experiment: Induction of apoptosis in human HCT116 cells assessed as necrotic cells at 2 times IC50 after 24 hrs by annexin V-FITC/propidium iodide staining-based flow cytometry method (reference value: 4.8%); type: functional
HCT-116 [16] = experiment: Induction of apoptosis in human HCT116 cells assessed as viable cells at 2 times IC50 after 24 hrs by annexin V-FITC/propidium iodide staining-based flow cytometry method (reference value: 86.0%); type: functional
MCF-10A [17] = experiment: Induction of apoptosis in human MCF10A cells assessed as early apoptotic cells at 1 times IC50 after 24 hrs by annexin V-FITC/propidium iodide staining-based flow cytometry method (reference value: 0.20%); type: cell-based
MCF-10A [18] = experiment: Induction of apoptosis in human MCF10A cells assessed as late apoptotic cells at 1 times IC50 after 24 hrs by annexin V-FITC/propidium iodide staining-based flow cytometry method (reference value: 3.81%); type: cell-based
MCF-10A [19] = experiment: Induction of apoptosis in human MCF10A cells assessed as necrotic cells at 1 times IC50 after 24 hrs by annexin V-FITC/propidium iodide staining-based flow cytometry method (reference value: 0.57%); type: cell-based
[20] = Induction of apoptosis in human MCF10A cells assessed as viable cells at 1 times IC50 after 24 hrs by annexin V-FITC/propidium iodide staining-based flow cytometry method (reference value: 95.4%); type: cell-based, MCF-10A; details: read-out: Activity
MCF-10A [21] = experiment: Induction of apoptosis in human MCF10A cells assessed as early apoptotic cells at 2 times IC50 after 24 hrs by annexin V-FITC/propidium iodide staining-based flow cytometry method (reference value: 0.20%); type: cell-based
MCF-10A [22] = experiment: Induction of apoptosis in human MCF10A cells assessed as late apoptotic cells at 2 times IC50 after 24 hrs by annexin V-FITC/propidium iodide staining-based flow cytometry method (reference value: 3.81%); type: cell-based
MCF-10A [23] = experiment: Induction of apoptosis in human MCF10A cells assessed as necrotic cells at 2 times IC50 after 24 hrs by annexin V-FITC/propidium iodide staining-based flow cytometry method (reference value: 0.57%); type: cell-based
[24] = Induction of apoptosis in human MCF10A cells assessed as viable cells at 2 times IC50 after 24 hrs by annexin V-FITC/propidium iodide staining-based flow cytometry method (reference value: 95.4%); type: cell-based, MCF-10A; details: read-out: Activity
HCT-116 [25] = experiment: Induction of apoptosis in human HCT116 cells after 24 hrs by acridine orange/ethidium bromide staining-based fluorescence microscopic analysis; type: functional, cell-based
HCT-116 [26] = experiment: Induction of reactive oxygen species generation in human HCT116 cells assessed as increase in mitochondrial superoxide generation at 1 to 2 times IC50 after 24 hrs by MitoSOX red dye-based fluorescence microscopic analysis; type: functional, cell-based
HCT-116 [27] = experiment: Induction of mitochondrial membrane depolarization in human HCT116 cells at 2 times IC50 after 24 hrs by JC-1 staining based fluorescence microscopic analysis; type: functional, cell-based
Summary of the method: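 HCT-116 cells exposed at 2× IC50 for 24 h, washed, then stained with JC-1 in fresh medium for 20 min at 37 °C and rinsed. Red aggregates and green monomers imaged by fluorescence microscopy at 40×.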

HCT-116 [28] = experiment: Induction of apoptosis in human HCT116 cells accumulation of cleaved PARP1 level at 2 times IC50 after 12 hrs by Western blot analysis; type: functional, cell-based
Summary of the method: (§4)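 Whole lysates in SDS/β-mercaptoethanol sample buffer run on 4–18% gradient SDS-PAGE and transferred to PVDF. Blocked in 5% milk/PBST, primary antibodies overnight at 4 °C, HRP secondaries 1 h. β-actin served as loading reference.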

HCT-116 [29] = experiment: Induction of apoptosis in human HCT116 cells accumulation of cleaved caspase-3 level at 2 times IC50 after 12 hrs by Western blot analysis; type: functional, cell-based; summary of the method: as §4
HCT-116 [30] = experiment: Induction of apoptosis in human HCT116 cells accumulation of cleaved caspase-7 level at 2 times IC50 after 12 hrs by Western blot analysis; type: functional, cell-based; summary of the method: as §4
HCT-116 [31] = experiment: Induction of apoptosis in human HCT116 cells accumulation of cleaved caspase-9 level at 2 times IC50 after 12 hrs by Western blot analysis; type: functional, cell-based; summary of the method: as §4
HCT-116 [32] = experiment: Induction of apoptosis in human HCT116 cells accumulation of cleaved caspase-9 level at 2 times IC50 after 8 hrs by Western blot analysis; type: functional, cell-based; summary of the method: as §4
[33] = Selectivity index, ratio of IC50 for human MCF10A cells to IC50 for human MCF7 cells; type: toxicity; details: MCF10A cells versus MCF7 cells, read-out: Ratio IC50
HCT-116 [34] = experiment: Induction of apoptosis in human HCT116 cells after 12 hrs by annexin V-FITC/propidium iodide staining-based flow cytometry method; type: functional, cell-based
MCF-10A [35] = experiment: Induction of apoptosis in human MCF10A cells after 12 hrs by annexin V-FITC/propidium iodide staining-based flow cytometry method; type: cell-based
Summary of the method: (§5)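 Cells were stained with Annexin V-FITC/PI and gated by flow cytometry into live, early apoptotic, late apoptotic and necrotic quadrants. Apoptotic fraction is early plus late, mean ± SD of three independent experiments.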

HCT-116 [36] = experiment: Induction of apoptosis in human HCT116 cells assessed as early apoptotic cells at 1 uM after 12 hrs by annexin V-FITC/propidium iodide staining-based flow cytometry method (reference value: 3.8%); type: functional
HCT-116 [37] = experiment: Induction of apoptosis in human HCT116 cells assessed as late apoptotic cells at 1 uM after 12 hrs by annexin V-FITC/propidium iodide staining-based flow cytometry method (reference value: 5.4%); type: functional
HCT-116 [38] = experiment: Induction of apoptosis in human HCT116 cells assessed as necrotic cells at 1 uM after 12 hrs by annexin V-FITC/propidium iodide staining-based flow cytometry method (reference value: 4.8%); type: functional
HCT-116 [39] = experiment: Induction of apoptosis in human HCT116 cells assessed as viable cells at 1 uM after 12 hrs by annexin V-FITC/propidium iodide staining-based flow cytometry method (reference value: 86.0%); type: functional; details: HCT-116, 12 h, read-out: Activity
MCF-10A [40] = experiment: Induction of apoptosis in human MCF10A cells assessed as early apoptotic cells at 1 uM after 12 hrs by annexin V-FITC/propidium iodide staining-based flow cytometry method (reference value: 0.20%); type: cell-based; summary of the method: as §5
MCF-10A [41] = experiment: Induction of apoptosis in human MCF10A cells assessed as necrotic cells at 1 uM after 12 hrs by annexin V-FITC/propidium iodide staining-based flow cytometry method (reference value: 0.57%); type: cell-based; summary of the method: as §5
[42] = Induction of apoptosis in human MCF10A cells assessed as viable cells at 1 uM after 12 hrs by annexin V-FITC/propidium iodide staining-based flow cytometry method (reference value: 95.4%); type: cell-based, MCF-10A; details: read-out: Activity; summary of the method: as §5
HCT-116 [43] = experiment: Induction of apoptosis in human HCT116 cells at 1 uM after 12 hrs by acridine orange/ethidium bromide staining-based fluorescence microscopic analysis; type: functional, cell-based
HCT-116 [44] = experiment: Induction of reactive oxygen species generation in human HCT116 cells assessed as increase in mitochondrial superoxide generation at 1 uM after 12 hrs by MitoSOX red dye-based fluorescence microscopic analysis; type: functional, cell-based
HCT-116 [45] = experiment: Induction of mitochondrial membrane depolarization in human HCT116 cells at 1 uM after 12 hrs by JC-1 staining based fluorescence microscopic analysis; type: functional, cell-based

COc1ccc(OC)c(C(=O)/C=C/c2nc3ccccc3c(=O)[nH]2)c1
IC50 (HCT-116 [1]): 3.56 µM
IC50 (MCF7 [2]): 4.08 µM
Activity (HCT-116 [3]): >=50%
Activity (MCF7 [4]): >=50%
IC50 (A549): 12.7 µM
IC50 (HeLa): 8.37 µM
IC50 (HT-29): 6.18 µM
IC50 (MDA-MB-231): 10.6 µM
IC50 (MCF-10A [5]): 9.81 µM
Activity (HCT-116 [6]): Dose-dependent effect
Activity (HCT-116 [7]): Dose-dependent effect
Activity (MCF-10A [8]): Dose-dependent effect
Activity (HCT-116 [9]): 2.1%
Activity (HCT-116 [10]): 10.8%
Activity (HCT-116 [11]): 8.9%
Activity (HCT-116 [12]): 78.2%
Activity (HCT-116 [13]): 6.9%
Activity (HCT-116 [14]): 29.1%
Activity (HCT-116 [15]): 9.7%
Activity (HCT-116 [16]): 54.3%
Activity (MCF-10A [17]): 0.3%
Activity (MCF-10A [18]): 4.67%
Activity (MCF-10A [19]): 0.62%
viability at 24 h, 1 times IC50 [20]: 94.4%
Activity (MCF-10A [21]): 1.19%
Activity (MCF-10A [22]): 5.38%
Activity (MCF-10A [23]): 0.87%
viability at 24 h, 2 times IC50 [24]: 92.6%
Activity (HCT-116 [25]): Dose-dependent effect
Activity (HCT-116 [26]): Active
Activity (HCT-116 [27]): Active
Activity (HCT-116 [28]): Active
Activity (HCT-116 [29]): Active
Activity (HCT-116 [30]): Active
Activity (HCT-116 [31]): Active
Activity (HCT-116 [32]): Active
selectivity ratio [33]: > 2

CN[C@@H]1C[C@H]2O[C@@](C)([C@@H]1OC)n1c3ccccc3c3c4c(c5c6ccccc6n2c5c31)C(=O)NC4 [STAUROSPORINE]
Activity (HCT-116 [34]): Dose-dependent effect
Activity (MCF-10A [35]): Dose-dependent effect
Activity (HCT-116 [36]): 25.6%
Activity (HCT-116 [37]): 8.4%
Activity (HCT-116 [38]): 3%
viability at 1 µM (HCT-116 [39]): 63.1%
Activity (MCF-10A [40]): 2.18%
Activity (MCF-10A [41]): 1.22%
viability at 12 h, 1 µM [42]: 85.6%
Activity (HCT-116 [43]): Active
Activity (HCT-116 [44]): Active
Activity (HCT-116 [45]): Active
